Experimental data: PMC9998351 (Steroids, 2023)
Several values for one entry are separate records, joined by “and”; a condition that tells them apart may be missing. Identical values can stand only once.

Assays:
[1] = Intravenous pharmacokinetics in rats; format: in vivo; details: for Cmax/D / Tmax / AUCinf / AUClast / C0 / CL / Cmax / T1/2 / Vss / Vz / AUC(0-inf) / AUC(0-t) / clearance / half-life / Vd: 1 mg/kg IV; for AUC(0-inf): AUCinf; for AUC(0-t): AUClast; for clearance: CL
Method in brief: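 Single 1 mg/kg IV dose to jugular-vein-catheterised Sprague Dawley rats (8–12 wk, 3/sex), given in cremophor:ethanol:saline (1:1:8), pH 4.0 (acetic acid), at 10 ml/kg. EDTA blood was taken at 5, 15, 30 min, 1, 2, 4, 6 and 24 h for plasma. Plasma was prepared by acetonitrile precipitation and aqueous dilution, then run on LC-MS/MS (positive ESI, MRM 439.2>371.2, abiraterone internal standard). Noncompartmental PK.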

[2] = Oral pharmacokinetics and bioavailability in rats; format: in vivo; details: for bioavailability: both; for bioavailability / AUC(0-t) / CL/F: Sprague Dawley, rat, plasma; for AUC% Extrap / Cmax/D / AUClast / Cmax / AUC(0-t) / CL/F: female rats; for AUC(0-t) / CL/F: female; for AUC(0-t): AUClast
Method in brief: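 Sprague Dawley rats (8–12 wk, 3/sex/group, catheterised jugular vein) got one oral gavage dose of 10 or 50 mg/kg. Dose was a solution in cremophor:ethanol:saline (1:1:8), pH 4.0, at 10 ml/kg. EDTA plasma was collected at 5, 15, 30 min, 1, 2, 4, 6 and 24 h, precipitated with acetonitrile, and quantified by LC-MS/MS against abiraterone internal standard. Noncompartmental parameters; bioavailability from oral AUClast versus IV.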

[3] = female rats, individual rat, 1 mg/kg
[4] = female, Sprague Dawley, rat, plasma, iv, 1 mg/kg, female rats, GeoMean
[5] = female, Sprague Dawley, rat, plasma, iv, 1 mg/kg, female rats, individual rat
[6] = male rats, individual rat, 1 mg/kg
[7] = male, Sprague Dawley, rat, plasma, iv, 1 mg/kg, male rats, GeoMean (third rat excluded)
[8] = 10 mg/kg PO, individual rat, listed as VNPP433-3β, 10 mg/kg
[9] = 50 mg/kg PO, individual rat, listed as VNPP433-3β, 50 mg/kg
[10] = po, 10 mg/kg, 10 mg/kg PO, GeoMean
[11] = po, 10 mg/kg, 10 mg/kg PO, individual rat

Compound: C[C@]12CC[C@H](n3ccnc3)CC1=CC[C@@H]1[C@@H]2CC[C@]2(C)C(n3cnc4ccccc43)=CC[C@@H]12 [Compound 2, 3β-(1H-imidazole-1-yl)-17-(1H-benzimidazole-1-yl)-androsta-5,16-diene]
- Cmax/D ([1]; female rats, GeoMean): 311 ng/mL/mg/kg
- Tmax ([1]; female rats, individual rat): 0.0833 h
- AUCinf [1, 3]: 199 µg·min/mL and 171 µg·min/mL
- AUClast [1, 3]: 140 µg·min/mL and 126 µg·min/mL
- C0 [1, 3]: 342 ng/mL and 418 ng/mL
- CL [1, 3]: 5.03 mL/min/kg and 5.85 mL/min/kg
- Cmax [1, 3]: 291 ng/mL and 350 ng/mL
- Cmax/D [1, 3]: 296 ng/mL/mg/kg and 291 ng/mL/mg/kg and 350 ng/mL/mg/kg
- T1/2 [1, 3]: 15.0 h and 13.8 h
- Tmax [1, 3]: 0.25 h and 0.0833 h
- Vss [1, 3]: 5.99 L/kg and 6.31 L/kg
- Vz [1, 3]: 6.51 L/kg and 6.98 L/kg
- AUC(0-inf) [1, 4]: 3380 ng·h/mL
- AUC(0-inf) [1, 5]: 4130 ng·h/mL
- AUC(0-t) [1, 4]: 2400 ng·h/mL
- AUC(0-t) [1, 5]: 2800 ng·h/mL
- C0 ([1]; female, Sprague Dawley, rat, plasma, iv, 1 mg/kg, C0, female rats, GeoMean): 333 ng/mL
- C0 ([1]; female, Sprague Dawley, rat, plasma, iv, 1 mg/kg, C0, female rats, individual rat): 259 ng/mL
- clearance [1, 4]: 4.92 mL/min/kg
- clearance [1, 5]: 4.04 mL/min/kg
- Cmax ([1]; female, Sprague Dawley, rat, plasma, iv, 1 mg/kg, Cmax, female rats, GeoMean): 311 ng/mL
- Cmax ([1]; female, Sprague Dawley, rat, plasma, iv, 1 mg/kg, Cmax, female rats, individual rat): 296 ng/mL
- half-life ([1]; female, Sprague Dawley, rat, plasma, iv, 1 mg/kg, T1/2, female rats, GeoMean): 14.3 h
- half-life ([1]; female, Sprague Dawley, rat, plasma, iv, 1 mg/kg, T1/2, female rats, individual rat): 14.1 h
- Tmax ([1]; female, Sprague Dawley, rat, plasma, iv, 1 mg/kg, Tmax, female rats, GeoMean): 0.12 h
- Vd ([1]; female, Sprague Dawley, rat, plasma, iv, 1 mg/kg, Vss, female rats, GeoMean): 5.73 L/kg
- Vd ([1]; female, Sprague Dawley, rat, plasma, iv, 1 mg/kg, Vss, female rats, individual rat): 4.96 L/kg
- Vd ([1]; female, Sprague Dawley, rat, plasma, iv, 1 mg/kg, Vz, female rats, GeoMean): 6.08 L/kg
- Vd ([1]; female, Sprague Dawley, rat, plasma, iv, 1 mg/kg, Vz, female rats, individual rat): 4.93 L/kg
- Overt toxic effects during conduct of PK study ([1]; male and female rats, single dose 1 mg/kg IV, 10 or 50 mg/kg PO): No overt toxic effects were observed
- Cmax/D ([1]; male rats, GeoMean (third rat excluded)): 305 ng/mL/mg/kg
- AUCinf [1, 6]: 64.0 µg·min/mL and 321 µg·min/mL
- AUClast [1, 6]: 46.6 µg·min/mL and 139 µg·min/mL
- C0 [1, 6]: 443 ng/mL
- CL [1, 6]: 15.6 mL/min/kg and 3.11 mL/min/kg
- Cmax [1, 6]: 392 ng/mL
- Cmax/D [1, 6]: 237 ng/mL/mg/kg and 392 ng/mL/mg/kg
- T1/2 [1, 6]: 2.96 h and 31.4 h
- Vss [1, 6]: 8.14 L/kg
- Vz [1, 6]: 4.00 L/kg and 8.46 L/kg
- AUC(0-inf) [1, 7]: 2380 ng·h/mL
- AUC(0-t) [1, 7]: 1340 ng·h/mL
- C0 ([1]; male, Sprague Dawley, rat, plasma, iv, 1 mg/kg, C0, male rats, GeoMean (third rat excluded)): 336 ng/mL
- C0 ([1]; male, Sprague Dawley, rat, plasma, iv, 1 mg/kg, C0, male rats, individual rat): 254 ng/mL
- clearance [1, 7]: 6.97 mL/min/kg
- Cmax ([1]; male, Sprague Dawley, rat, plasma, iv, 1 mg/kg, Cmax, male rats, GeoMean (third rat excluded)): 305 ng/mL
- Cmax ([1]; male, Sprague Dawley, rat, plasma, iv, 1 mg/kg, Cmax, male rats, individual rat): 237 ng/mL
- half-life ([1]; male, Sprague Dawley, rat, plasma, iv, 1 mg/kg, T1/2, male rats, GeoMean (third rat excluded)): 9.64 h
- Tmax ([1]; male, Sprague Dawley, rat, plasma, iv, 1 mg/kg, Tmax, male rats, GeoMean (third rat excluded)): 0.0833 h
- Tmax ([1]; male, Sprague Dawley, rat, plasma, iv, 1 mg/kg, Tmax, male rats, individual rat): 0.0833 h
- Vd ([1]; male, Sprague Dawley, rat, plasma, iv, 1 mg/kg, Vss, male rats, GeoMean (third rat excluded)): 5.81 L/kg
- Vd ([1]; male, Sprague Dawley, rat, plasma, iv, 1 mg/kg, Vss, male rats, individual rat): 4.14 L/kg
- Vd ([1]; male, Sprague Dawley, rat, plasma, iv, 1 mg/kg, Vz, male rats, GeoMean (third rat excluded)): 5.82 L/kg
- bioavailability ([2]; oral): 32 to 47%
- bioavailability ([2]; po, 10 mg/kg): 32 to 34%
- AUC% Extrap ([2]; 10 mg/kg PO, GeoMean): 81.9%
- Cmax/D ([2]; 10 mg/kg PO, GeoMean): 59.4 ng/mL/mg/kg
- AUC% Extrap [2, 8]: 76.9% and 88.6% and 80.8%
- AUClast [2, 8]: 484 µg·min/mL and 785 µg·min/mL
- Cmax [2, 8]: 408 ng/mL and 681 ng/mL
- Cmax/D [2, 8]: 75.5 ng/mL/mg/kg and 40.8 ng/mL/mg/kg and 68.1 ng/mL/mg/kg
- Cmax/D ([2]; 50 mg/kg PO, GeoMean): 90.0 ng/mL/mg/kg
- AUClast [2, 9]: 5560 µg·min/mL and 4300 µg·min/mL
- Cmax [2, 9]: 4820 ng/mL and 4320 ng/mL
- Cmax/D [2, 9]: 87.6 ng/mL/mg/kg and 96.4 ng/mL/mg/kg and 86.4 ng/mL/mg/kg
- AUC(0-t) [2, 10]: 11600 ng·h/mL
- AUC(0-t) [2, 11]: 14900 ng·h/mL
- CL/F [2, 10]: 2.46 mL/min/kg
- CL/F [2, 11]: 2.58 mL/min/kg
